Residue numbers refer to the chain shown, from its start. Names may count otherwise. “Also recorded” adds a separate entry of the source. Where no end group is shown, it is not given here. The star is where a group is joined. 5FAM = O=C1OC2(c3ccc(O)cc3Oc3cc(O)ccc32)c2ccc(C(=O)*)cc21

For data set [1], the system named is 14‐3‐3. The settings on record: cited from earlier work.
Data set [2] can be described thus: Oligomeric status by native PAGE. As to conditions: 15 μg protein, 10% native gel (legend: 12%), Coomassie blue. The format is physicochemical. The method in brief:
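Purified untagged 14‐3‐3ζ WT and mutant apoproteins (E. coli‐expressed, Ni‐NTA plus size exclusion, TEV‐cleaved), buffer‐exchanged into 50 mM Na‐HEPES pH 8.0, 150 mM NaCl, 10% glycerol, then run under nondenaturing conditions. Migration read as monomer or dimer.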

The nature of data set [3]: Gel filtration, Hiload 16/600 Superdex 200. The format is physicochemical. The method in brief: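 After His‐tag removal with TEV protease, untagged 14‐3‐3ζ WT or mutant protein from E. coli BL21 DE3 was run on the Superdex 200 column in 50 mM Tris/Cl pH 8.0, 400 mM NaCl, 10% glycerol. Peak fractions collected and elution profile recorded.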
On the technique in general: In gel filtration, larger molecules generally elute earlier.

Data set [4] addresses T1, 14-3-3ζ WT (human), P63104.
T1 chain: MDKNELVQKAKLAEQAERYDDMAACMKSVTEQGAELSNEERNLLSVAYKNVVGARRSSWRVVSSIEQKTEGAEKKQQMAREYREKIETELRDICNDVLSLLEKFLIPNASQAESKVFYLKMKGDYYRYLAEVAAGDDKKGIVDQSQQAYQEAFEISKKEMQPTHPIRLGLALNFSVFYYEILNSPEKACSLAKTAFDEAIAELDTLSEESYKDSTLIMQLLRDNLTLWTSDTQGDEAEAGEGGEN
The experiment in a line: native gel or EMSA. As to conditions: remark: other sources report otherwise. (Mobility shift assays separate free from complexed probe on a gel.)

Data set [5] deals with 14‐3‐3ζ WT and mutant proteins. The experiment in a line: ATPase activity. It is filed as biochemical, human. The settings on record: 10 μM protein, 1 mM ATP, 37°C, 2 h; three independent experiments.
Data set [6] relates to FAM‐labeled peptides (mode2 phosphopeptide). The experiment in a line: Peptide binding ability of 14‐3‐3ζ mutant proteins by fluorescence polarization. As to conditions: FP; FAM‐labeled peptide 62.5 nM, protein 8 to 0.0625 μM, 25°C, 30 min. The method in brief:
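Untagged 14‑3‑3ζ mutants (E. coli BL21 DE3; Ni‑NTA, SEC, TEV cleavage) in 50 mM Na‑HEPES pH 8.0, 150 mM NaCl, 10% glycerol. Protein titrated 8 to 0.0625 μM against constant 62.5 nM N‑terminal FAM‑labeled phosphopeptide. Incubated 30 min at 25°C in the dark before anisotropy reading; K_D fitted.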

Data set [7] relates to 14‐3‐3. As to conditions: ref 16 (Ramteke et al.); cited from earlier work.
Data set [8] is described as follows: Thermal stability by nano‐DSF. It is filed as physicochemical.
The next data set has as its target T2, 14-3-3ζ R55A (human, UniProt P63104 1-245, R55A).
T2 sequence (looked up): T1 chain with R55A
The experiment in a line: MST.

In another data set the target is T3, 14-3-3ζ Y82A (human, UniProt P63104 1-245, Y82A).
T3 sequence (looked up): T1 chain with Y82A
Description: MST.

The next data set has as its target T4, 14-3-3ζ WT (human, UniProt P63104 1-245).
T4 sequence (looked up): T1 chain
The experiment in a line: fluorescence polarisation.

Another data set deals with T5, 14-3-3ζ E180A (human, UniProt P63104 1-245, E180A).
T5 sequence (looked up): T1 chain with E180A
The experiment in a line: fluorescence polarisation. In general terms: In fluorescence polarisation assays a small probe gives low polarisation when free and higher when bound to something large.

With `Nc1ncnc2c1ncn2[C@@H]1O[C@H](COP(=O)(O)O)[C@@H](O)[C@H]1O` [AMP], in the data set with 14‐3‐3 [1], the “binding to 14‐3‐3 alone” value is “Neither AMP nor the nonphospho ChREBP peptide alone can bind strongly to the 14‐3‐3” and the “effect of AMP on 14‐3‐3‐ChREBP peptide complex” value is recorded as “stabilizes 14‐3‐3‐ChREBP peptide‐complex”.

Turning to “14‐3‐3ζ WT: wild-type 14‐3‐3ζ protein expressed in E. coli”, in data set [2], the “migration on native PAGE / oligomeric state” value is “migrated as dimers”. Besides, the “gel filtration elution volume” value in data set [3] turned out to be 68 mL.

B1: 14-3-3ζ WT, P63104 1-245 (natural protein)
chain: T1 chain
Turning to B1, the stoichiometry N (usually the number of molecules, sites or subunits per partner or assembly) in data set [4] stood at 2.

B2: Y82A: 14‐3‐3ζ mutant, monomer, ATPase null mutant (protein)
chain: T1 chain with Y82A
modifications: left off: His6, end not stated, cleaved
For B2, the “ATPase activity (in words, compared with WT)” value in data set [5] is given as “near background luminescence readings‐ it is practically an ATPase null mutant”. For the same molecule, the “peptide binding of 14‐3‐3ζ mutant protein (in words)” value (shortened to “peptide binding”) in [6] is reported as “bound the peptide with comparable affinity to the WT; also recorded: bind all peptides with the same affinity as the WT”. In addition, the “migration on native PAGE / oligomeric state” value in data set [2] is recorded as “could be monomeric in nature”. Moreover, the “gel filtration elution volume” value in data set [3] amounted to 74 mL.

B3: D124A (protein)
chain: T1 chain with D124A
modifications: left off: His6, end not stated, cleaved
For B3, the “ATPase activity (in words, compared with WT)” value in data set [5] is recorded as “higher than that of the WT protein; also recorded: enhanced ATPase activity”. In [6], the “peptide binding” value was “defective in peptide binding”. In addition, the “migration on native PAGE / oligomeric state” value in data set [2] is “migrated as dimers”. Besides, in the data set with 14‐3‐3 [7], the “ATPase activity (earlier study)” value is reported as “increase in ATPase activity”.

B4: N173V (protein)
chain: T1 chain with N173V
modifications: left off: His6, end not stated, cleaved
Take B4: in [5], the “ATPase activity (in words, compared with WT)” value was “had increased ATPase activity and has more affinity for ATP; also recorded: enhanced ATPase activity”. Also, the “peptide binding” value in data set [6] is reported as “defective in peptide binding assays; also recorded: binds less well to the phosphopeptide ligands”. Also, the “thermal stability (in words)” value in data set [8] is reported as “more stable than the D124A”. Moreover, the “migration on native PAGE / oligomeric state” value in data set [2] is “migrated as dimers”.

B5: E180AN173V: 14‐3‐3ζ double mutant (protein)
chain: T1 chain with N173V, E180A
modifications: left off: His6, end not stated, cleaved
For B5, the “thermal stability (in words)” value in [8] is “most unstable and prone to aggregation”. Besides, the “migration on native PAGE / oligomeric state” value in data set [2] is given as “migrated as dimers”.

B6: FAM-labeled nonphosphorylated ExoS peptide (5FAM-QGLLDALDLAS) (peptide)
peptide: 5FAM-QGLLDALDLAS
As for B6, the binding result with 14-3-3ζ R55A, with 14-3-3ζ Y82A, with 14-3-3ζ WT and with 14-3-3ζ E180A was “binds” each time.

Values taken from PMC12429009 (The FASEB Journal, 2025).
